Assay outcomes from PubChem.
TNAP inh hi DEA: inhibitors of human TNAP at high phosphate acceptor concentration. AID 1135. 200,000 tested, 0.03% active. purified TNAP, CDP-star luminescence, 1 M DEA. P05186. inhibition, % at 20 µM;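 active = over 50% inhibition of tissue-nonspecific alkaline phosphatase at 20 µM in the single-dose screen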;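 note: plate controls were DMSO wells for no effect and EDTA-quenched wells as full inhibition for full effect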
Target sequence (P05186 whole entry, looked up): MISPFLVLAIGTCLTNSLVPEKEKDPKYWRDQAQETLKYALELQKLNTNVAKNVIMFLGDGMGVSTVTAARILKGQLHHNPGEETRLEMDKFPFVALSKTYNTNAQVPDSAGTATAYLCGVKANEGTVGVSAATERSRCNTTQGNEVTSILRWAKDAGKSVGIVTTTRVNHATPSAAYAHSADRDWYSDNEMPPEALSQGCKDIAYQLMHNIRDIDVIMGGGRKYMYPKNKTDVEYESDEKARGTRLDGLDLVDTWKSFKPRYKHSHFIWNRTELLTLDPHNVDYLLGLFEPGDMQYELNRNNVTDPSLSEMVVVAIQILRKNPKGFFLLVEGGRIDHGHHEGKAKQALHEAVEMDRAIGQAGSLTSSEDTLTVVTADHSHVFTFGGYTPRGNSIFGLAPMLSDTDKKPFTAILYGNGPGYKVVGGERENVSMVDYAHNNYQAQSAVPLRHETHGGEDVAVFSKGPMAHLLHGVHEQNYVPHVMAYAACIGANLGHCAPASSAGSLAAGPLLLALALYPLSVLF
PMI act satM6P: PMI (human) activation, high substrate; P34949; coupled PMI enzyme assay, resazurin fluorescence, 20 min; stronger effect = higher value; 1 = untreated enzyme, 0 = substrate-free blank; activation factor at 20 µM; 190,000 tested, 0.34% active; AID 1216;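 active = activation factor of 2 or more at 20 µM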
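test system = human PMI in coupled enzyme assay | medium = HEPES-buffered pH 7.4 with magnesium and detergent | also added = 1.0 mM mannose-6-phosphate substrate with 0.22 mM NADP+ | compound = 20 µM single dose | times = 20 min incubation at room temperature | measured by = resorufin fluorescence (Ex 544/Em 590 nm) from resazurin via diaphorase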
TNAP inh no acc: blocks human TNAP activity with no phosphate acceptor present; inhibition, % at 20 µM; 200,000 tested, 0.26% active; P05186; purified TNAP, CDP-star luminescence, 30 min; AID 1012;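 active = tissue-nonspecific alkaline phosphatase inhibition above about 50% at 20 µM in the single-dose screen, limit read from the data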;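 note: 0% = DMSO negative control and 100% = EDTA positive control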
PMI act: increases human mannose-6-phosphate isomerase activity; P34949; purified human PMI, coupled resazurin fluorescence, 20 min; stronger effect = higher value; 1 = vehicle control, 0 substrate-free wells; activation factor at 20 µM; 190,000 tested, 0.005% active; AID 1214;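 active = activation factor of 2 or more at 20 µM, relative to plate controls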
TNAP act hi DEA: increases human TNAP activity under high phosphate acceptor concentration; AID 1136; P05186; activation factor at 20 µM; 200,000 tested, under 10 active; purified TNAP, CDP-star luminescence, 1 M DEA, 30 min; stronger effect = higher value; 0 = EDTA background, 1 = DMSO-only activity;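 active = activation factor at least 2 at 20 µM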
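system = human TNAP | amount = enzyme diluted 1/800 final | reagent = 100 µM CDP-star substrate | signal = luminescent substrate turnover signal | dosing = one dose, 20 µM | benchmarks = EDTA negative control, DMSO positive control | measure = activation factor | timing = 30 min reaction, room temperature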
Starred values were filed as active, the others as inactive; x = no result shown. This is a sample that favours compounds with a hit; in the whole collection about 0.64% have one here.

SMILES | TNAP inh hi DEA | PMI act satM6P | TNAP inh no acc | PMI act | TNAP act hi DEA
O=C1C2C3C=CC(C3)C2C(=O)N1c1n[nH]c(CCc2ccccc2)n1 (configuration not stated) | 2.1 | 0.8 | 68.0* | 0.9 | 1
CCOc1cc(/C=C2/SC(=S)N(CC3CCCO3)C2=O)ccc1O (configuration not stated) | 51.7* | 0.7 | 33.0 | 0.9 | 0.5
COc1ccc(-n2nnc3c(=O)n(CC(=O)Nc4cc(C)on4)cnc32)cc1OC | -3.8 | 1.1 | -16.5 | 1.1 | 1
O=C1C2CC=CCC2C(=O)N1Cc1ccccc1 (configuration not stated) | -2.7 | 1 | -9.2 | 1 | 1
COc1cccc(/C=N/NC(=O)c2cc(-c3cccn3C)n[nH]2)c1O | 1.6 | 1.2 | -156.9 | 0.9 | 1
O=C(Nc1ccccc1)N1CCCc2ccccc21 | 0.2 | 1 | 1.7 | 1 | 1
C/C(=N\NC(=O)CSc1ncccn1)c1ccc2c(c1)OCCO2 | -6.0 | 0.9 | -11.7 | 0.9 | 1.1
CC(=O)c1ccc2noc(-c3ccc(Cl)cc3)c2c1 | -0.4 | 1.9 | -6.6 | 1.7 | 1
O=C(O)c1ccccc1-c1ccccc1C(=O)NNc1ccccc1 | -5.4 | 2.9* | -11.1 | 1.7 | 1.1
NNC(=O)c1cc(-c2ccco2)[nH]n1 | 1.1 | 1 | 75.4* | 1 | 1
Cc1cccc(N2C(=O)CC(Sc3nnc(C)s3)C2=O)c1 (configuration not stated) | 3.7 | 1 | -2.0 | 1 | 1
COc1ccc(C)cc1NC(=O)N1CCCc2ccccc21 | -2.8 | 0.9 | -5.4 | 1 | 1
COc1cccc2c(SCC(=O)N/N=C/c3ccccc3)cc(C)nc12 | -3.3 | 0.9 | -10.2 | 0.9 | 1
O=C(O)CCN1C(=O)CC(N2C(=O)/C(=C/c3ccc(Cl)cc3)SC2=S)C1=O (configuration not stated) | 4.1 | 1.1 | 63.5* | 1 | 1
O=C(CN1CCCc2ccccc21)NC(=O)NC1CCCCC1 | -4.1 | 1 | 3.1 | 1.1 | 1
COc1cc(/C=N/Nc2ccc(Cl)c(C(=O)O)c2)ccc1OC(=O)c1ccco1 | -1.4 | 1.5 | -8.5 | 1.6 | 1
O=C(O)c1cc(Cl)c2c(c1)[C@@H]1C=CC[C@@H]1[C@H](c1ccc(S(=O)(=O)N3CCOCC3)cc1)N2 | -0.6 | 1.7 | -8.6 | 1.4 | 1
Cc1cc(C)c2c(c1)C1C=CCC1C(c1ccc(S(=O)(=O)N3CCOCC3)cc1)N2 (configuration not stated) | -2.8 | 2.2* | -5.7 | 1.4 | 1
C[N+](C)(C)CCCNC(=O)c1ccc(/C=N/O)nc1 | -2.0 | 0.8 | -9.2 | 0.2 | 1
O=C(Nc1ccc(Cl)cc1)c1ccc(Br)cc1F | -1.2 | 1 | -3.3 | 0.9 | 1
O=C(c1ccccc1)c1c[nH]c(C(=O)NCc2cccnc2)c1 | -3.8 | 0.9 | -9.4 | 1.1 | 1
C=CCn1c(O)c(N=Nc2ccccc2C)c2ccccc21 | 4.5 | 2.2* | 12.4 | 1.7 | 1
Fc1ccc(N/N=C2/CC(c3ccccc3)Oc3ccccc32)c(F)c1 (configuration not stated) | 3.2 | 2.5* | -0.6 | 1.7 | 1
O=C(c1n[nH]c2ccccc12)N1CCOCC1 | 0.9 | 1.1 | 21.6 | 1.1 | 1
CCn1c(SCC(=O)Nc2sc3c(c2C#N)CCCC3)nnc1-c1ccco1 | 52.6* | 1 | 34.6 | 0.9 | 0.5
SMILES | TNAP inh hi DEA | PMI act satM6P | TNAP inh no acc | PMI act | TNAP act hi DEA
Cc1ccc(C2NCCS2)cc1 (configuration not stated) | 2.1 | 1.3 | 63.1* | 1.5 | 1
N=C1SCC(=O)N1c1ncc(Cc2ccc(F)cc2)s1 | -4.7 | x | -58.4 | x | 1
O=C(NCCN1CCOCC1)c1ccc2c(c1)ncn2C1CCCCC1 | -1.1 | 1.1 | -9.1 | 1 | 1
CN1/C(=C\C=C2/SC(=S)N(CC(=O)O)C2=O)C(C)(C)c2ccccc21 | 50.1* | 0.8 | 52.1* | 0.8 | 0.5
CCC1Nc2ccccc2-c2nnc(SC)nc2O1 (configuration not stated) | -8.4 | 1.1 | 3.1 | 1 | 1.1
COc1ccc2c(c1)c(C(=O)N/N=C/c1ccc(O)c(O)c1)c(C)n2C | 0.9 | 0.9 | 55.8* | 0.6 | 1
Cc1ccc(NC(=O)C(C)C(=O)Nc2ccc(C)cc2)cc1 | -1.3 | 1.1 | -3.3 | 1.1 | 1
CSc1sc2ccccc2[n+]1CCCS(=O)(=O)[O-] | -9.2 | 2* | -19.8 | 1.4 | 1.1
Cc1ccc(-n2c(SCC(=O)NCc3ccco3)nc3c(sc4ccccc43)c2=O)cc1 | -4.0 | 0.9 | -9.2 | 0.9 | 1
N#CCC(=O)Nc1ccc(C(=O)NCc2ccccn2)cc1 | -2.4 | 1.1 | -3.4 | 1.1 | 1
CCN(CC)c1ccc(/C=C2\C(=O)c3ccc(C(=O)O)cc3C2=O)cc1 | 39.0 | 0.7 | 57.0* | 0.8 | 0.6
Clc1cncc(Cl)c1NNc1c2ccccc2nc2ccccc12 | 8.3 | 2.2* | 8.4 | 1.6 | 0.9
Cc1cc(SCC(=O)N/N=C/c2ccc(O)c(O)c2)c(C)cc1Br | 12.2 | 0.8 | 50.2* | 0.8 | 0.9
O=C(NCC(=O)N(c1cccc(F)c1)C(C(=O)NC1CCCC1)c1cccnc1)c1cccs1 (configuration not stated) | -2.7 | 1 | -13.4 | 1 | 1
COc1ccc(-c2nc3ccccc3[nH]2)cc1 | 0.7 | 1 | -17.8 | 1 | 1
CCOC(=O)/C(=N/Nc1ccccc1)N1CCCc2ccccc21 | -3.2 | 2.4* | -21.3 | 1.5 | 1
C=CCn1c(O)c(N=NC(=O)OC(C)(C)C)c2ccccc21 | 4.9 | 1 | 2.1 | 0.9 | 1
Cc1ccc(NC(=O)N2CCC(=O)N2)cc1 | -0.4 | 2* | -8.1 | 1.3 | 1
CCOCCCNC(=O)c1cc(=O)n(Cc2cccc(C)c2)c2ccccc12 | -1.7 | 1.1 | -7.3 | 1.1 | 1
CC(OC(=O)c1cc(=O)[nH]c2ccccc12)C(=O)c1ccccc1 (configuration not stated) | 0.9 | 0.9 | -0.1 | 0.9 | 1
Cc1nc2nc(-c3ccccc3)cn2nc1C | -6.0 | 1.5 | -21.8 | 1.3 | 1.1
Cc1cc(Cl)c2ccccc2n1 | -5.9 | 1 | -6.9 | 1.1 | 1.1
CCCCCCCCC(=O)N/N=C(\C)c1cccnc1 | 0.3 | 2.3* | 1.7 | 1.5 | 1
CC(=O)c1ccc2noc(-c3ccc(F)cc3)c2c1 | 6.3 | 2.1* | 2.3 | 1.7 | 0.9
O=C(c1ccccc1)c1c[nH]c(C(=O)NNc2ccccc2)c1 | -4.0 | 2.3* | -11.0 | 1.7 | 1
COc1ccc(CNC(=O)COC(=O)c2n[nH]c3ccccc23)cc1OC | 1.2 | 1.2 | 42.6 | 1.2 | 1
COc1ccc(-c2nc(=S)c3ccc4ccccc4c3[nH]2)cc1 | 0.2 | 2.3* | -4.1 | 1.7 | 1
Cc1nonc1C1CCCN1C(=O)c1cc(COc2ccc(F)cc2Cl)on1 (configuration not stated) | 4.8 | 0.9 | -2.0 | 0.9 | 1
